Many of the other results were omitted from the sample, so hits are more common in it than they were.
Lung fibro prol – blocks proliferation of human lung fibroblasts; LL 47 human lung fibroblast viability, ATP luminescence; active compounds read low; viability, % at 10 µM; 85,000 compounds, 1.1% hits;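 active means viability at or below 50% in the single dose screen; inactive means viability above 50%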;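 further: compound exposure lasted 72 h before the ATP readout; 100% = median luminescence of untreated cell-only wells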
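Benchmarks: Cell-only wells, no compound | Test system: LL 47 human lung fibroblasts, passage 12 or lower | Input: 1,150 cells/well | Measured by: CellTiter-Glo luminescence measuring cellular ATP | Medium: IMEM, 15% FBS supplement | Schedule: Overnight attachment after seeding, then 72 h compound exposure at 37 °C | Doses: Compound addition at 0.1% DMSO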
H69AR growth 86K – blocks growth of human H69AR lung tumor cells; H69AR lung tumor viability, ATP luminescence, 72 h; active compounds read low; viability, % at 10 µM; 85,000 compounds, 6% hits;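 active means viability at or below 40%; inactive means viability above 40%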;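 further: multidrug resistant small cell line overexpressing MRP-1 efflux transporter; 100% = mean luminescence of untreated control wells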
PTEN del growth – suppresses growth of cells with PTEN deletion | HCT116 PTEN-null viability, CellTiter-Glo, 60 h; active compounds read low | viability, % at 10 µM | 140,000 compounds, 1.2% hits;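 active means viability at or below a set limit, 4 SD under the median of all tested compounds, cut at about 3.7% in these data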;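 further: PTEN knockout HCT116 line with beta catenin targeted HCT116 as companion control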
HUVEC inhibit – blocks proliferation of human endothelial cells. HUVEC proliferation, CellTiter-Glo luminescence, 72 h; active compounds read low. viability, % at 10 µM (by protocol). 86,000 compounds, 1.1% hits;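 active means viability at or below 30%; inactive means viability above 30%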;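 further: 100% = median luminescence of DMSO-only cell control wells on each plate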
bCat KO growth – beta-catenin-lacking colon tumor cell growth suppression. viability, % at 10 µM. 140,000 compounds, 1.5% hits. HCT116 beta-catenin knockout viability, CellTiter-Glo, 60 h; active compounds read low. AID 818;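 active means viability at or under a set limit, the compound median less 4 SD, cut at about 6% in these data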;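 further: 0% = Hyamine 1622 control at 20 µM and 100% = untreated cell control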
Starred values were filed as active, the others as inactive.

What do the screens show for `C=CCNC(=O)c1onc(CSc2ccc(F)cc2)c1C(=O)NCCOC`?
PTEN del growth: 81; bCat KO growth: 100

Results for O=C(Nc1ccccc1N1CCOCC1)c1cc(-c2ccco2)nc2ccccc12 ?
Lung fibro prol: 93; H69AR growth 86K: 5.8*; PTEN del growth: 52; HUVEC inhibit: 71; bCat KO growth: 63

How did CCCCn1c(NC(=S)Nc2ccccc2)nc2ccccc21 do in these assays?
PTEN del growth: 30; bCat KO growth: 41

Results for Cc1cccc(S(=O)(=O)C(C#N)c2nc3ccccc3nc2N2CC(C)OC(C)C2)c1 (configuration not stated) ?
Lung fibro prol: 85; H69AR growth 86K: 70; PTEN del growth: 84; HUVEC inhibit: 74; bCat KO growth: 89

How did Cc1cc(NC(=O)c2ccccc2F)n(-c2nc3ccccc3[nH]2)n1 do in these assays?
Lung fibro prol: 70; H69AR growth 86K: 41; PTEN del growth: 71; HUVEC inhibit: 92; bCat KO growth: 74

How did Cc1ccc2c(CC(=O)NCc3ccco3)coc2c1C do in these assays?
Lung fibro prol: 55; H69AR growth 86K: 27*; PTEN del growth: 37; HUVEC inhibit: 53; bCat KO growth: 29

Results for CCc1c(C)nc(N)n2c(SCC(=O)N3CCN(c4ccccc4OC)CC3)nnc12 ?
Lung fibro prol: 92; H69AR growth 86K: 97; HUVEC inhibit: 104

How did CCOc1ccc(C(=O)NC(=S)Nc2ccccc2N2CCOCC2)cc1Br do in these assays?
PTEN del growth: 66; bCat KO growth: 75

What do the screens show for `COCCN(C(=S)Nc1ccc(OC)cc1)C1CCN(C(C)=O)CC1`?
PTEN del growth: 94; bCat KO growth: 102

Results for Cc1c(C(=O)NCc2cccs2)oc2ccc(S(=O)(=O)N3CCOCC3)cc12 ?
Lung fibro prol: 92; H69AR growth 86K: 77; PTEN del growth: 110; HUVEC inhibit: 80; bCat KO growth: 103

How did CCCn1c(=O)c(C(=O)Nc2cnccn2)c(O)c2ccccc21 do in these assays?
Lung fibro prol: 105; H69AR growth 86K: 97; HUVEC inhibit: 114

How did Cc1ccc(NC(=O)CSc2n[nH]c(=O)n2C2CC2)cc1S(=O)(=O)N1CCOCC1 do in these assays?
PTEN del growth: 95; bCat KO growth: 90

What do the screens show for `COc1ccc(S(=O)(=O)/N=C2/C=CC(=O)C(C)=C2C)cc1`?
PTEN del growth: 101; bCat KO growth: 98

Results for CCOc1ccc(-n2c(SCC(=O)Nc3cc(C)on3)nnc2-c2c[nH]c3ccccc23)cc1 ?
Lung fibro prol: 90; H69AR growth 86K: 27*; PTEN del growth: 86; HUVEC inhibit: 59; bCat KO growth: 91

Results for O=C1[C@@H]2Cc3c([nH]c4ccccc34)[C@@H](c3ccccc3)N2C(=O)[C@@H]2Cc3c([nH]c4ccccc34)[C@@H](c3ccccc3)N12 ?
PTEN del growth: 1.5*; bCat KO growth: 1.4*

What do the screens show for `CC1=NOC(=O)/C1=C\c1ccc(-c2cc(Cl)ccc2Cl)o1`?
Lung fibro prol: 6.3*; H69AR growth 86K: 2.0*; PTEN del growth: 2.5*; HUVEC inhibit: 8.2*; bCat KO growth: 3.0*

How did C=CCn1c(O)c(N=NC(=S)Nc2ccc(OC)cc2)c2ccccc21 do in these assays?
Lung fibro prol: 54; H69AR growth 86K: 35*; PTEN del growth: 11; HUVEC inhibit: 50; bCat KO growth: 18

Results for O=c1oc2c3c4c(cc2cc1-c1nc2ccccc2[nH]1)CCCN4CCC3 ?
Lung fibro prol: 84; H69AR growth 86K: 1.5*; HUVEC inhibit: 56

How did CC(C)(C)OC(=O)N[C@@H](Cc1ccccc1)c1nnc(SCC(=O)c2ccc(Cl)cc2)o1 do in these assays?
Lung fibro prol: 29*; H69AR growth 86K: 47; PTEN del growth: 79; HUVEC inhibit: 46; bCat KO growth: 81

Results for CCOC(=O)c1sc(NC(=O)CSc2n[nH]c(-c3ccncc3)n2)c(C#N)c1C ?
Lung fibro prol: 98; H69AR growth 86K: 19*; PTEN del growth: 107; HUVEC inhibit: 47; bCat KO growth: 98

How did O=C(Nc1ccc(Cl)c(C(F)(F)F)c1)NC1CC2CCCC(C1)N2C1CC1 (configuration not stated) do in these assays?
Lung fibro prol: 92; H69AR growth 86K: 34*; HUVEC inhibit: 12*

Results for Cc1ccc(N=Nc2c(N)[nH]n3c(=O)cc(-c4ccccc4)nc23)cc1 ?
PTEN del growth: 13; bCat KO growth: 7

How did Cc1ccc(C2c3c(oc4ccccc4c3=O)C(=O)N2c2nnc(C(C)C)s2)o1 (configuration not stated) do in these assays?
Lung fibro prol: 100; H69AR growth 86K: 8.4*; PTEN del growth: 103; HUVEC inhibit: 58; bCat KO growth: 92

What do the screens show for `Cc1ccc(C(=O)c2ccc([N+](=O)[O-])cc2)cc1`?
Lung fibro prol: 105; H69AR growth 86K: 99; PTEN del growth: 98; HUVEC inhibit: 116; bCat KO growth: 98

What do the screens show for `Cc1ccc(-c2noc(CCC(=O)NCCCN3CCN(c4ccc(F)cc4)CC3)n2)cc1`?
Lung fibro prol: 58; H69AR growth 86K: 27*; PTEN del growth: 9; HUVEC inhibit: 75; bCat KO growth: 12

What do the screens show for `CSc1nc2ccc3nc(NC(=O)c4ccccc4)sc3c2s1`?
Lung fibro prol: 97; H69AR growth 86K: 32*; PTEN del growth: 80; HUVEC inhibit: 109; bCat KO growth: 90

How did Cc1ccc(S(=O)(=O)N2CCN(C(=O)COc3ccc(NC(=O)c4ccco4)cc3)CC2)cc1 do in these assays?
Lung fibro prol: 106; H69AR growth 86K: 37*; PTEN del growth: 82; HUVEC inhibit: 88; bCat KO growth: 90

Results for Cc1ccc(S(=O)(=O)Nc2cccc3cccnc23)cc1 ?
Lung fibro prol: 5.8*; H69AR growth 86K: 1.9*; PTEN del growth: 1.6*; HUVEC inhibit: 46; bCat KO growth: 1.6*

How did O=C(CSc1ccc2nnc(-c3ccc(Cl)cc3)n2n1)N1CCCc2ccccc21 do in these assays?
PTEN del growth: 2.2*; bCat KO growth: 2.4*

Results for O=C(NCc1ccccc1)[C@@H]1C[C@H]1[C@@H](NP(=O)(c1ccccc1)c1ccccc1)c1ccccc1 ?
PTEN del growth: 76; bCat KO growth: 84

Results for CCOC(=O)c1nn(-c2ccc(F)cc2)c2c1CC/C2=C/c1ccccc1 ?
PTEN del growth: 70; bCat KO growth: 59

Results for COc1ccc(CCN2CCC(Nc3nc4ccccc4n3Cc3ccc(F)cc3)CC2)cc1 ?
Lung fibro prol: 2.1*; H69AR growth 86K: 1.5*; PTEN del growth: 1.2*; HUVEC inhibit: 1.9*; bCat KO growth: 1.0*

Results for Cc1cc(C)nc(NS(=O)(=O)c2ccc(NC(=O)c3cccs3)cc2)n1 ?
Lung fibro prol: 93; H69AR growth 86K: 103; PTEN del growth: 93; HUVEC inhibit: 97; bCat KO growth: 81

High-throughput results as filed in PubChem.
